Consider 1 molecule from ChEMBL document CHEMBL4725347, “Discovery of a Monoiodo Aza-BODIPY Near-Infrared Photosensitizer: in vitro and in vivo Evaluation for Photodynamic Therapy” (J Med Chem, 2020).

Bounds are passed on as bounds.

Series [1] can be described thus: Stability of the compound in acetonitrile assessed as compound degradation under dark condition. The class given is physicochemical.
In series [2] the test system is HeLa. The experiment in a line: Induction of apoptosis in human HeLa cells assessed as viable cells at 200 nM preincubated for 3 hrs followed by 27 J/cm2 light irradiation and measured after 24 hrs by Annexin-V-FITC/propidium iodide staining based flow cytometry (reference value: 90.74%). The class given is functional. Particulars: light or radiation study, read-out: Activity; call rule not given here. In outline:
(§1)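 HeLa cells in six-well plates were exposed to compound for 3 h, irradiated (λ > 590 nm), and incubated 24 h at 37 °C. Cells were then harvested, washed with PBS, and stained with annexin V-FITC/PI for 20 min at room temperature before immediate flow cytometry. Untreated, unirradiated cells served as control.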

Series [3] relates to HeLa. The series is described as follows: Induction of reactive oxygen species generation in human HeLa cells incubated for 3 hrs prior to H2DCFDA addition for 20 mins followed by 54 J/cm2 light irradiation by confocal scanning microscopic analysis. The class given is functional, cell-based. In outline:
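HeLa cells were exposed to 0.004, 0.02, 0.10, 0.5 or 2.5 μM for 3 h, washed, and loaded with H2DCFDA 10 μM in PBS for 20 min at 37 °C. After washing, cells in PBS were irradiated with 54 J/cm² (λ > 590 nm) or kept dark. Fluorescence was read by confocal microscopy and by plate reader (ex 485/em 538 nm).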

Series [4] can be described thus: Drug uptake in human HeLa cells xenografted Balb/c nu/nu mouse lung at 2 mg/kg, iv measured within 1 hr by fluorescence imaging analysis. The class given is ADME, organism-based. Particulars: in vivo. In a few lines:
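Female Balb/c nu/nu mice bore subcutaneous HeLa tumors (5×10^6 cells, right back) and received 2 mg/kg via tail vein. Living mice were imaged under isoflurane at time points (ex 680/em 720 nm, 1 s exposure). At set times mice were euthanized and heart, liver, spleen, lungs, kidneys and tumor imaged ex vivo; ROI quantified, mean ± SD, n = 3.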

Series [5] concerns HeLa. The experiment in a line: Induction of apoptosis in human HeLa cells assessed as early apoptotic cells at 40 nM preincubated for 3 hrs followed by 54 J/cm2 light irradiation and measured after 24 hrs by Annexin-V-FITC/propidium iodide staining based flow cytometry (reference value: 0.54%). The class given is functional. In a few lines: as §1
The subject of another series is MCF7. The series is described as follows: Phototoxicity against human MCF7 cells assessed as reduction in cell viability preincubated for 3 hrs followed by 54 J/cm2 light irradiation and measured after 24 hrs by MTT assay. The class given is functional, cell-based. Particulars: MCF7, light or radiation study. In outline:
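PS formulated in PBS containing Cremophor EL/1,2-propanediol (10:3, v:v) after THF removal, filtered, with concentration confirmed by UV-Vis. Cells were grown in DMEM with 10% FBS and seeded at 3×10^3 per well overnight. They were incubated with PS for 3 h, irradiated at λ > 590 nm, kept 24 h at 37 °C, then given MTT (0.5 mg/mL, 4 h) with DMSO solubilization and A490 read-out.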

Series [6] can be described thus: Dark toxicity in human MCF7 cells assessed as reduction in cell viability after 3 hrs by MTT assay. The class given is cell-based.
A short description of series [7]: Drug uptake in endoplasmic reticulum of human HeLa cells at 5 uM incubated for 2 hrs under dark condition by ER tracker green dye based laser confocal microscopic analysis. The class given is ADME, subcellular. In outline:
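HeLa cells adhered overnight on glass-bottom dishes and were loaded with 5 μM compound in the dark for 2 h. After PBS washes, cells were stained with Mito-Tracker Green FM 250 nM for 30 min, Lyso-Tracker Green 160 nM for 30 min, or ER-Tracker Green 2 μM for 45 min. Confocal imaging: trackers excited at 488 nm, collected 500–560 nm; compound excited at 633 nm, collected 650–740 nm.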

In the case of `COc1ccc(C2=[N+]3C(=Nc4c(-c5ccccc5)cc(-c5ccc(OC)cc5)n4[B-]3(F)F)C(c3ccccc3)=C2I)cc1`, in series [1], the Stabilty entry was “Unstable”. Besides, in the series on HeLa [2], the viability at 0.2 µM worked out at 42.9%. In addition, the results for the Activity result in the series on HeLa [3] and in the series with HeLa [5] were “Dose-dependent effect” and 10.68%, respectively. Moreover, the Drug uptake result in series [4] and in series [7] was “Active” in each case. The IC50 in the series on MCF7 stood at 100 nM. Further, the IC50 at 3 h in series [6] is above 50000 nM.
